The values that follow come from ChEMBL document CHEMBL1144914, “Bisintercalating threading diacridines: relationships between DNA binding, cytotoxicity, and cell cycle arrest” (J Med Chem, 2003).

Experiment [1] relates to CCRF-CEM. Description: Cytotoxicity in human leukemic CCRF-CEM cells. The experiment is classed as functional, cell-based. Summed up:
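CCRF-CEM cells in RPMI 1640 with 10% FBS, 2 mM glutamine and pen/strep at 37 °C, 5% CO2, seeded at 1 × 10^5 cells/mL. Agent from 1 mM water stock, diluted in PBS over a concentration range, 72 h exposure. Cells counted by Coulter Counter. Duplicate wells, each curve repeated at least three times. IC50 is 50% growth inhibition versus medium control, from a sigmoidal fit.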

Experiment [2] concerns Nucleic Acid. The experiment can be described thus: Dissociation time constant (Tau 2) for dissociation of compound and calf thymus DNA complex. It counts as nucleic-acid assay. To be noted: Bos taurus. The procedure, abridged:
(§1)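 Sonicated calf thymus DNA–ligand complex equilibrated 1 h at room temperature in 0.1 SHE buffer (HEPES, EDTA, 0.1 M NaCl, pH 7.0), then rapidly mixed with SDS at 23 °C. Final concentrations 500 μM DNA, 50 μM ligand, 20 mM SDS. Absorbance followed at 423 nm over 420–3600 s and expressed as fraction of reaction. Multiexponential nonlinear least-squares fit; mean of five runs.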

The test system of experiment [3] is Nucleic Acid. The experiment can be described thus: Dissociation time constant (Tau 3) for dissociation of compound and calf thymus DNA complex. The experiment is classed as nucleic-acid assay. To be noted: Bos taurus. The procedure, abridged:
as §1

The subject of experiment [4] is Nucleic Acid. The experiment can be described thus: Dissociation time constant (Tau 1) for dissociation of compound and calf thymus DNA complex. It counts as nucleic-acid assay. To be noted: Bos taurus. Summed up:
as §1

Numbered stars: 1 amine (or outer) side, 2 acyl side, 3 side chain; on linkers, the order of the positions; unused ones are H or OH. Bridge positions count the residues as written; N and C are the ends. Square brackets hold non-standard residues; d marks the D form. Peptide text beside a SMILES is read from it. I, II: the chains in the order shown. Actinocin(1to9) = Cc1c2oc3c(C)ccc(C(=O)[*:2])c3nc-2c(C(=O)[*:1])c(N)c1=O; NMeV = CN[C@H](C(=O)O)C(C)C; Sar = CNCC(=O)O

As for `O=C(NCCN1CCOCC1)c1cccc2c(NCCN3CCN(CCNc4c5ccccc5nc5c(C(=O)NCCN6CCOCC6)cccc45)CC3)c3ccccc3nc12`, in experiment [1], the IC50 (usually the midpoint of a concentration-inhibition curve) was found to be 290 nM.

`CN(C)CCNC(=O)c1cccc2c(NCCCCNCCCNc3c4ccccc4nc4c(C(=O)NCCN(C)C)cccc34)c3ccccc3nc12`: half-maximal inhibition in experiment [1] (IC50) required 250 nM. With `O=C(NCCN1CCOCC1)c1cccc2c(NCCCNCCCNc3c4ccccc4nc4c(C(=O)NCCN5CCOCC5)cccc34)c3ccccc3nc12`, the Time constant amounted to 30 s in experiment [2], 88 s in experiment [3] and 5 s in experiment [4]. The molecule also gave an IC50 in experiment [1] of 47 nM. In experiment [1], `O=C(NCCN1CCOCC1)c1cccc2c(NCCNCCNCCNc3c4ccccc4nc4c(C(=O)NCCN5CCOCC5)cccc34)c3ccccc3nc12` yielded an IC50 of 710 nM. With `O=C1c2c(O)ccc(O)c2C(=O)c2c(NCCNCCO)ccc(NCCNCCO)c21` [MITOXANTRONE], in experiment [1], 3.6 nM corresponded to half-maximal inhibition (IC50). Consider `CC[C@@]1(O)C(=O)OCc2c1cc1n(c2=O)Cc2cc3ccccc3nc2-1` [CAMPTOTHECIN], for which, in experiment [1], half-maximal inhibition (IC50) was put at 5.3 nM.

Consider `O=C(NCCN1CCOCC1)c1cccc2c(NCCCCCCCCNc3c4ccccc4nc4c(C(=O)NCCN5CCOCC5)cccc34)c3ccccc3nc12`, for which inhibition in experiment [1] was half-maximal at 810 nM (IC50). In the case of `CS[C@H]1SC[C@H]2C(=O)N(C)[C@@H](C(C)C)C(=O)OC[C@@H](NC(=O)c3cnc4ccccc4n3)C(=O)N[C@@H](C)C(=O)N(C)[C@@H]1C(=O)N(C)[C@@H](C(C)C)C(=O)OC[C@@H](NC(=O)c1cnc3ccccc3n1)C(=O)N[C@@H](C)C(=O)N2C` [ECHINOMYCIN], in experiment [1], half-maximal inhibition (IC50) required 0.5 nM.

With `COC1C(O)CC(OC2CC(Oc3cc4cc5c(c(O)c4c(O)c3C)C(=O)[C@@H](OC3CC(OC4CC(OC6CC(C)(O)C(OC(C)=O)C(C)O6)C(O)C(C)O4)C(O)C(C)O3)[C@H]([C@H](OC)C(=O)[C@@H](O)[C@@H](C)O)C5)OC(C)C2OC(C)=O)OC1C` (stereo partly drawn) [CHROMOMYCIN], inhibition in experiment [1] was half-maximal at 3.5 nM (IC50). On to `CN(C)CCNC(=O)c1cccc2c(NCCNCCNCCNc3c4ccccc4nc4c(C(=O)NCCN(C)C)cccc34)c3ccccc3nc12`, for which the Time constant came to 33 s in experiment [2], 180 s in experiment [3] and 6 s in experiment [4]. Also, the IC50 in experiment [1] amounted to 590 nM.

The molecule `O=C(NCCN1CCOCC1)c1cccc2c(NCCCCCCNc3c4ccccc4nc4c(C(=O)NCCN5CCOCC5)cccc34)c3ccccc3nc12` had an IC50 in experiment [1] of 710 nM. Still for that read-out and setting: to `COC(=O)[C@@H]1c2cc3c(c(O)c2[C@@H](O[C@@H]2O[C@@H](C)[C@H](OC)[C@@](C)(OC)[C@H]2OC)C[C@]1(C)O)C(=O)c1c(O)cc2c(c1C3=O)O[C@@H]1O[C@@]2(C)[C@H](O)[C@@H](N(C)C)[C@@H]1O` [NOGALAMYCIN] belongs 59 nM. `Cc1c2oc3c(C)ccc(C(=O)N[C@@H]4C(=O)N[C@H](C(C)C)C(=O)N5CCC[C@H]5C(=O)N(C)CC(=O)N(C)[C@@H](C(C)C)C(=O)O[C@@H]4C)c3nc-2c(C(=O)N[C@@H]2C(=O)N[C@H](C(C)C)C(=O)N3CCC[C@H]3C(=O)N(C)CC(=O)N(C)[C@@H](C(C)C)C(=O)O[C@@H]2C)c(N)c1=O` [DACTINOMYCIN] (I: T[dV]P[Sar][NMeV] / II: T[dV]P[Sar][NMeV]; ester I:1-I:C, II:1-II:C; linker I:N-II:N via Actinocin(1to9)): the Time constant in experiment [2] turned out to be 68 s; in experiment [3] it was 790 s; in experiment [4], 19 s. The molecule further returned an IC50 in experiment [1] of 1.6 nM. On to `CN(C)CCNC(=O)c1cccc2c(NCCCCCCNc3c4ccccc4nc4c(C(=O)NCCN(C)C)cccc34)c3ccccc3nc12`, for which, in experiment [1], inhibition was half-maximal at 87 nM (IC50). Regarding `CN(C)CCNC(=O)c1cccc2c(NCCN3CCN(CCNc4c5ccccc5nc5c(C(=O)NCCN(C)C)cccc45)CC3)c3ccccc3nc12`, the Time constant in experiment [2] is 22 s; in experiment [3], 220 s; in experiment [4] it was 7 s. In addition, the IC50 in experiment [1] is 63 nM. As to `COc1cc(NS(C)(=O)=O)ccc1Nc1c2ccccc2nc2c(C(N)=O)cccc12`, the IC50 in experiment [1] amounted to 120 nM. For `COc1cc(NS(C)(=O)=O)ccc1Nc1c2ccccc2nc2ccccc12` [AMSACRINE], inhibition in experiment [1] was half-maximal at 130 nM (IC50). Consider `CN(C)CCNC(=O)c1cccc2c(NCCCNCCCNc3c4ccccc4nc4c(C(=O)NCCN(C)C)cccc34)c3ccccc3nc12`, for which the Time constant in experiment [2] was found to be 32 s; in experiment [3], 130 s; in experiment [4], 6 s. In experiment [1], this molecule returned an IC50 of 50 nM.

In experiment [1], `O=C(NCCN1CCOCC1)c1cccc2c(NCCCCNCCCNc3c4ccccc4nc4c(C(=O)NCCN5CCOCC5)cccc34)c3ccccc3nc12` registered an IC50 of 75 nM.

As to `CN(C)CCNC(=O)c1cccc2c(NCCCCCCCCNc3c4ccccc4nc4c(C(=O)NCCN(C)C)cccc34)c3ccccc3nc12`, the results for the Time constant in experiment [2], in experiment [3] and in experiment [4] were 17 s, 53 s and 5 s, respectively. In addition, in experiment [1], the IC50 is 35 nM.
